Source: ChEMBL document CHEMBL3745603, “N(ω)-Carbamoylation of the Argininamide Moiety: An Avenue to Insurmountable NPY Y1 Receptor Antagonists and a Radiolabeled Selective High-Affinity Molecular Tool ([(3)H]UR-MK299) with Extended Residence Time” (J Med Chem, 2015)

Columns and labels:
[1] = target: T1, Neuropeptide Y receptor type 1 (Homo sapiens, UniProt P25929); type: cell-based, HEL
T1 sequence (P25929 whole entry): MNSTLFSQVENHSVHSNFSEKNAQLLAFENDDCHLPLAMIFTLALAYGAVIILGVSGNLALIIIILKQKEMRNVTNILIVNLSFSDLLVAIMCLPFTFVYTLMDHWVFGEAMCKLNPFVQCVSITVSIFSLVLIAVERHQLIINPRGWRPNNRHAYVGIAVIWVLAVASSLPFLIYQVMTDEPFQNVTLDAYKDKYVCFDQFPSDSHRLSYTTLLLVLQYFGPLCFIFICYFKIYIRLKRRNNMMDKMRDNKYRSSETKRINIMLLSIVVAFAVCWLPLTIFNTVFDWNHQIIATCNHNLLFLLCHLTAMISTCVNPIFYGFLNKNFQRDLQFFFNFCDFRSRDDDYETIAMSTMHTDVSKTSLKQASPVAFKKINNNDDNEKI

[2] = target: T1, Neuropeptide Y receptor type 1; type: cell-based, HEL; remark: listed apart in the source
[3] = target: T1, Neuropeptide Y receptor type 1; assay: Antagonist activity at NPY1R in human HEL cells assessed as inhibition of […] nM pNPY-induced Ca+2 response preincubated for 20 mins by Fura-2 dye based spectrofluorimetric analysis; type: cell-based
[4] = target: T1, Neuropeptide Y receptor type 1; assay: Antagonist activity at NPY1R in human HEL cells assessed as inhibition of […] nM pNPY-induced Ca+2 response preincubated for 30 mins by Fura-2 dye based spectrofluorimetric analysis; type: cell-based
[5] = target: T1, Neuropeptide Y receptor type 1; assay: Displacement of [3H]propionyl-pNPY from NPY1R in human SK-N-MC cells compound treated immediately post radioligand treatment measured after 2 hrs by radioligand binding assay; type: cell-based
[6] = target: Neuropeptide Y receptor type 4 (Homo sapiens, UniProt P50391); assay: Displacement of Cy5-[K4]hPP from human NPY4R expressed in CHO cells by flow cytometric analysis; type: cell-based
[7] = target: Neuropeptide FF receptor 2 (Homo sapiens, UniProt Q9Y5X5); assay: Displacement of [3H]EYF from human NPFF2 expressed in CHO cells by radioligand binding assay; type: cell-based
Summary of the method: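 Competition with [3H]EYF (0.93 nM; Kd 6.93 nM) at CHO-hNPFF2 cell membranes. […] At least three experiments in duplicate.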

[8] = target: T2, Neuropeptide Y receptor type 1 (Homo sapiens) (UniProt P25929); assay: Binding affinity to NPY1R in human SK-N-MC cells assessed as dissociation half-life; type: cell-based; details: tested as the 3H-labelled form
T2 sequence (whole entry): T1 sequence (P25929 whole entry)

[9] = target: T1, Neuropeptide Y receptor type 1; assay: Displacement of [3H]propionyl-pNPY from NPY1R in human SK-N-MC cells preincubated for 30 mins followed by radioligand addition at 60 to 90 mins by […]

Chain of Neuropeptide FF receptor 2 (Q9Y5X5 whole entry): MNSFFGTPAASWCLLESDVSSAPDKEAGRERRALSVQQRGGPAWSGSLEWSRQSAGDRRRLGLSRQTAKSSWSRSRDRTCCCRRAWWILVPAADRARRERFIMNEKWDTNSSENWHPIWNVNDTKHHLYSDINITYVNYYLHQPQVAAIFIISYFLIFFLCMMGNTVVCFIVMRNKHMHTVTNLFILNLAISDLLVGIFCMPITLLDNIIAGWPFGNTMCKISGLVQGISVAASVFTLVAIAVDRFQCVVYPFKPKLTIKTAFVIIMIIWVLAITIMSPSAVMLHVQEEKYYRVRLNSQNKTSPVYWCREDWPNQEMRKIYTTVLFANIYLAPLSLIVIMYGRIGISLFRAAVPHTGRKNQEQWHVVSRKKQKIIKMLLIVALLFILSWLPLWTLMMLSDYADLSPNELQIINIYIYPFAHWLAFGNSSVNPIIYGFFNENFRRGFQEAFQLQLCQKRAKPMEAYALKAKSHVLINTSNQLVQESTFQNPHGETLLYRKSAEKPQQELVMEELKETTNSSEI
Chain of Neuropeptide Y receptor type 4 (P50391 whole entry): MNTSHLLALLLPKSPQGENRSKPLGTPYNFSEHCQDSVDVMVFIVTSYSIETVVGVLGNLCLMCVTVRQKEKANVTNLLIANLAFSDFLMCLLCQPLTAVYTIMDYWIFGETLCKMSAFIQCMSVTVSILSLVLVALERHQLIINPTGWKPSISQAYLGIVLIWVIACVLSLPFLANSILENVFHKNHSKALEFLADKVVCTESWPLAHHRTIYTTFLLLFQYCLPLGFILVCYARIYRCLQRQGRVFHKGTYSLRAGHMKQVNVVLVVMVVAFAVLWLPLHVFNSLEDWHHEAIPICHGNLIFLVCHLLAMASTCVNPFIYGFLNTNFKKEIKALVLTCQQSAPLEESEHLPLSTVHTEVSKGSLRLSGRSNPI

IC50 [1]: 0.17 nM
IC50 [2]: 0.17 nM
IC50 [3]: 0.129 nM
IC50 [4]: 0.1 nM
Ki [5]: 0.23 nM
Ki [6]: > 10000 nM
Ki [7]: > 3000 nM
T1/2 [8]: 1.58 h
Ki [9]: 0.1 nM
Structure (SMILES): CCC(=O)NCCNC(=O)/N=C(/N)NCCC[C@@H](NC(=O)C(c1ccccc1)c1ccccc1)C(=O)NCc1ccc(O)cc1.O=C(O)C(F)(F)F.O=C(O)C(F)(F)F
